The source made the active and inactive calls. The rule behind the calls is not given here.
How the values were obtained:
[1] = biological target: T1, Nucleotide-binding oligomerization domain-containing protein 1 (Homo sapiens) (UniProt Q9Y239); assay: Antagonist activity at NOD1 in HEK-Blue hNOD1 cells assessed as inhibition of C12-iE-DAP-induced NFkappaB activation-mediated SEAP release at 5 uM preincubated for 3 hrs followed by C12-iE-DAP addition and measured after 20 hrs by spectrophotometric method relative to control; type: cell-based; details: filed as antagonist, time 23.0 hrs
T1 sequence (whole entry): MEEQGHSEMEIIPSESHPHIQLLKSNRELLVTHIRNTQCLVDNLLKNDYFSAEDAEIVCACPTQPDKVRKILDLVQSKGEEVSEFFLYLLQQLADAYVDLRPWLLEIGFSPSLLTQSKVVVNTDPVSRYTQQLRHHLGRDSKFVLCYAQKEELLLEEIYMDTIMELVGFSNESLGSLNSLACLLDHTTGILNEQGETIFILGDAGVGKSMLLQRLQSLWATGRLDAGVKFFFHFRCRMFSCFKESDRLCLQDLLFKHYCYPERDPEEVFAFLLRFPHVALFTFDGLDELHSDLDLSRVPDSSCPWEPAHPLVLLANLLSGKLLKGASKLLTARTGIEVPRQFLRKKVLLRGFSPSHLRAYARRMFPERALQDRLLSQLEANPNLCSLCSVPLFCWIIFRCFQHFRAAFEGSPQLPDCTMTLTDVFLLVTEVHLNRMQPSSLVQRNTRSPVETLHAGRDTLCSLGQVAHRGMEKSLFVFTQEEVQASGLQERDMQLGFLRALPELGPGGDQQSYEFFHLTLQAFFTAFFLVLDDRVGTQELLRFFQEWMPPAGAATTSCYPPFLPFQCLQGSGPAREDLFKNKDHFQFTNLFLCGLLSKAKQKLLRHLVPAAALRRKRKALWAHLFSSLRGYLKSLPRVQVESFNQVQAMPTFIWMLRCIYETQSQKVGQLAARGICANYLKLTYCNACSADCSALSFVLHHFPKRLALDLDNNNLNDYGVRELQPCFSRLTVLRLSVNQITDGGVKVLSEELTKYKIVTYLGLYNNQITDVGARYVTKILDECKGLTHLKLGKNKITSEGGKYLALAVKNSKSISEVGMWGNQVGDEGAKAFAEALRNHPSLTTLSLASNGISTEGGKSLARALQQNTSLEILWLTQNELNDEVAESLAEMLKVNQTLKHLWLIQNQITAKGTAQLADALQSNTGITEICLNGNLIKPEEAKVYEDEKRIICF

[2] = biological target: T1, Nucleotide-binding oligomerization domain-containing protein 1 (Homo sapiens); assay: Antagonist activity at NOD1 in human THP-1 cells assessed as inhibition of C12-iE-DAP-induced IkappaBalpha degradation at 1 to 10 uM preincubated for 1 hr followed by C12-iE-DAP addition and measured after 30 mins by Western blot analysis; type: cell-based; details: filed as antagonist, dose 1-10 µM, time 1.5 hrs
How it was run: (§1)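 Serum-starved THP-1 cells pretreated with compound (1.0 or 10 µM) or without for 1 h. Then C12-iE-DAP 500 ng/mL (NOD1) or MDP (NOD2) for 30 min. Lysed in cold whole-cell buffer. Western blot for IκBα and for total and phospho RIP2, IKKα/β, p65, JNK, p38 and ERK1/2. β-actin as loading control.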

B16-F10 = assay: Potentiation of paclitaxel-induced antitumor activity against mouse B16-F10 cells implanted in C57BL/6 mouse assessed as tumor growth inhibition at 50 mg/kg, iv administered every other day for 15 days measured 24 hrs post last dose (reference value: 64.07%); type: functional; details: 384 h, time 16 day, read-out: TGI
[3] = biological target: T1, Nucleotide-binding oligomerization domain-containing protein 1 (Homo sapiens); assay: Antagonist activity at NOD1 in human THP-1 cells assessed as inhibition of C12-iE-DAP-induced IL8 mRNA expression preincubated for 1 hr followed by C12-iE-DAP addition and measured after 90 mins by qRT-PCR analysis; type: cell-based; details: filed as antagonist, dose 1-10 µM, time 150.0 min
How it was run: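 THP-1 cells in RPMI-1640 with 10% FBS, treated with compound (1.0 or 10 µM) or vehicle for 1 h. Then stimulated 90 min with C12-iE-DAP 500 ng/mL (NOD1) or MDP (NOD2). IL-6, TNF-α and IL-8 mRNA measured by qRT-PCR. Mean ± SD, n = 6, two-tailed t-test.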

[4] = biological target: T2, Nucleotide-binding oligomerization domain-containing protein 2 (Homo sapiens, UniProt Q9HC29); assay: Antagonist activity at NOD2 in human THP-1 cells assessed as inhibition of MDP-induced IkappaBalpha degradation preincubated for 1 hr followed by MDP addition and measured after 30 mins by Western blot analysis; type: cell-based; details: filed as antagonist, dose 1-10 µM, time 1.5 hrs; how it was run: as §1
T2 sequence (Q9HC29 whole entry, the tested form may be a part): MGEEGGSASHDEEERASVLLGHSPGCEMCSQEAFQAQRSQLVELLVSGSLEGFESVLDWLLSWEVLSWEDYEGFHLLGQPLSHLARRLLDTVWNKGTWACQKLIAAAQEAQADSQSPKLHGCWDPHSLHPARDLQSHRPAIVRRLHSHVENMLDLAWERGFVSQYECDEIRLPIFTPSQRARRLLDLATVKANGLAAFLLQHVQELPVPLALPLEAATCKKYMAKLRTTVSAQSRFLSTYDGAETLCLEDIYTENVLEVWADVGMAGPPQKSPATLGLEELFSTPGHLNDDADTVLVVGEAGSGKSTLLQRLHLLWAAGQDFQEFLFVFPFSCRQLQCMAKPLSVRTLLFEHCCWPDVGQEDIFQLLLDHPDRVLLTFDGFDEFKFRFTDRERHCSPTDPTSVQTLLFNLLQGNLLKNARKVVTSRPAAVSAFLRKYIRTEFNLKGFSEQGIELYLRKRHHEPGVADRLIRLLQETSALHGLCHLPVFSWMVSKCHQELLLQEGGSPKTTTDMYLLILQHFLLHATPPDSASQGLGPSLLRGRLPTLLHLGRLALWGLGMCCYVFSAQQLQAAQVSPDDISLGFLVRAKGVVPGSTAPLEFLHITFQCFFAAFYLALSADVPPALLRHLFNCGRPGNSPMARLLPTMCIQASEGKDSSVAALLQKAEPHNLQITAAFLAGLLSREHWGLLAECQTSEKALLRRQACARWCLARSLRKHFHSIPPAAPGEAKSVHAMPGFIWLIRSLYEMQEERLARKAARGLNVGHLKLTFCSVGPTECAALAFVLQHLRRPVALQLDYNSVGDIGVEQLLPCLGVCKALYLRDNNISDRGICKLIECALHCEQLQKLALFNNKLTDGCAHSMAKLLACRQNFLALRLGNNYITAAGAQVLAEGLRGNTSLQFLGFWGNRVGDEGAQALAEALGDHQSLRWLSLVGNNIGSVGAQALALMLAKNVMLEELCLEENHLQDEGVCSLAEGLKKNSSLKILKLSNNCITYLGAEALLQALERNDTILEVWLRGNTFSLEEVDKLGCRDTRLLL

[5] = biological target: T2, Nucleotide-binding oligomerization domain-containing protein 2; assay: Antagonist activity at NOD2 in HEK-Blue hNOD2 cells assessed as inhibition of MDP-induced NFkappaB activation-mediated SEAP release preincubated for 3 hrs followed by MDP addition and measured after 20 hrs by spectrophotometric method; type: cell-based
How it was run: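 HEK-Blue hNOD2 cells preincubated 3 h with a range of concentrations, then MDP 100 ng/mL for 20 h. SEAP quantified. SRB assay run to exclude cytotoxicity. IC50 by nonlinear semi-logarithmic fit, mean ± SD, n = 3.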

[6] = biological target: T2, Nucleotide-binding oligomerization domain-containing protein 2; assay: Antagonist activity at NOD2 in human THP-1 cells assessed as inhibition of MDP-induced increase in RIP2 phosphorylation preincubated for 1 hr followed by MDP addition and measured after 30 mins by Western blot analysis; type: cell-based; details: filed as antagonist, dose 1-10 µM, time 1.5 hrs; how it was run: as §1
[7] = biological target: T1, Nucleotide-binding oligomerization domain-containing protein 1 (Homo sapiens); assay: Antagonist activity at NOD1 in human THP-1 cells assessed as inhibition of C12-iE-DAP-induced increase in RIP2 phosphorylation at 1 to 10 uM preincubated for 1 hr followed by C12-iE-DAP addition and measured after 30 mins by Western blot analysis; type: cell-based; details: filed as antagonist, dose 1-10 µM, time 1.5 hrs; how it was run: as §1
[8] = biological target: T1, Nucleotide-binding oligomerization domain-containing protein 1 (Homo sapiens); assay: Antagonist activity at NOD1 in human THP-1 cells assessed as inhibition of C12-iE-DAP-induced increase in p65 phosphorylation at 1 to 10 uM preincubated for 1 hr followed by C12-iE-DAP addition and measured after 30 mins by Western blot analysis; type: cell-based; details: filed as antagonist, dose 1-10 µM, time 1.5 hrs; how it was run: as §1
[9] = biological target: T1, Nucleotide-binding oligomerization domain-containing protein 1 (Homo sapiens); assay: (§2) Antagonist activity at NOD1 in HEK-Blue hNOD1 cells assessed as inhibition of C12-iE-DAP-induced NFkappaB activation-mediated SEAP release preincubated for 3 hrs followed by C12-iE-DAP addition and measured after 20 hrs by spectrophotometric method; type: cell-based; details: filed as antagonist, time 23.0 hrs
[10] = biological target: T3, Nucleotide-binding oligomerization domain-containing protein 1 (Homo sapiens, UniProt Q9Y239); assay: as §2; type: cell-based
T3 sequence (Q9Y239 whole entry): T1 sequence (whole entry)

[11] = biological target: T1, Nucleotide-binding oligomerization domain-containing protein 1 (Homo sapiens); assay: Antagonist activity at NOD1 in human THP-1 cells assessed as inhibition of C12-iE-DAP-induced increase in IKKalpha/beta phosphorylation at 1 to 10 uM preincubated for 1 hr followed by C12-iE-DAP addition and measured after 30 mins by Western blot analysis; type: cell-based; details: filed as antagonist, dose 1-10 µM, time 1.5 hrs; how it was run: as §1
[12] = biological target: T1, Nucleotide-binding oligomerization domain-containing protein 1 (Homo sapiens); assay: Antagonist activity at NOD1 in human THP-1 cells assessed as inhibition of C12-iE-DAP-induced increase in JNK phosphorylation at 1 to 10 uM preincubated for 1 hr followed by C12-iE-DAP addition and measured after 30 mins by Western blot analysis; type: cell-based; details: filed as antagonist, dose 1-10 µM, time 1.5 hrs; how it was run: as §1
[13] = biological target: T2, Nucleotide-binding oligomerization domain-containing protein 2; assay: Antagonist activity at NOD2 in human THP-1 cells assessed as inhibition of MDP-induced increase in p65 phosphorylation preincubated for 1 hr followed by MDP addition and measured after 30 mins by Western blot analysis; type: cell-based; details: filed as antagonist, dose 1-10 µM, time 1.5 hrs; how it was run: as §1

## O=C(NCCCOc1ccc(C(F)(F)F)cc1)c1cc2ncn(CC(=O)N3CCCC(F)(F)C3)c(=O)c2cc1-c1cccc(Cl)c1
[1]
  inhibition: 91.4%
[2]
  inhibition: Active
B16-F10
  inhibition in vivo at 50 mg/kg: 85.5%
[3]
  inhibition: Dose-dependent effect
[4]
  inhibition: Dose-dependent effect
[5]
  IC50: 770 nM
[5]; filed as antagonist, time 23.0 hrs
  inhibition: Dose-dependent effect
[6]
  inhibition: Dose-dependent effect
[7]
  inhibition: Active
[8]
  inhibition: Active
[9]
  inhibition: Dose-dependent effect
[10]
  IC50: 1130 nM
[11]
  inhibition: Active
[12]
  inhibition: Active
[13]
  inhibition: Dose-dependent effect

— ChEMBL document CHEMBL4706575, “Nonpeptidic quinazolinone derivatives as dual nucleotide-binding oligomerization domain-like receptor 1/2 antagonists for adjuvant cancer chemotherapy” (Eur J Med Chem, 2020)
